Data reported in paper PMC7578760 (iScience, 2020).

Experiments:
DUSP6 [1] = assay: Western blot of DUSP6 expression in 1205Lu melanoma cells; assay type: cell-based; settings: 1205Lu (BRAF^V600E), 2 μM PLX4032, 0, 6, 24 h
DUSP6 [2] = assay: Western blot of DUSP6 expression in 293T / 293T^CIC cells; assay type: cell-based, human; settings: parental 293T, 10 ng/mL FGF, various times; SCH772984 10 μM
Procedure, shortened: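 Parental and CIC-knockout 293T cells grown in high-glucose DMEM with 10% FBS and penicillin-streptomycin. Cells stimulated with 10 ng/mL FGF for various times, with or without 10 uM ERK inhibitor, then lysed. DUSP6 detected by western blot.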

ERK signaling = assay: Block of ERK signaling in MCF7 cells; assay type: cell-based, human
ERK1/2 = assay: Western blot of activated ERK1/2 in 293T^CIC cells; assay type: cell-based, human; settings: 10 μM, 4 h

`CCCS(=O)(=O)Nc1ccc(F)c(C(=O)c2c[nH]c3ncc(-c4ccc(Cl)cc4)cc23)c1F` [PLX4032] was tested, and the DUSP6 expression (DUSP6 [1]) was “time-dependent decrease of DUSP6 expression”.
With `O=C(Nc1ccc2[nH]nc(-c3ccncc3)c2c1)[C@@H]1CCN(CC(=O)N2CCN(c3ccc(-c4ncccn4)cc3)CC2)C1` [SCH772984] the DUSP6 expression (DUSP6 [2]) was “drop” and the “effectiveness to block ERK signaling” value (ERK signaling) was “not effective to block the ERK signaling in MCF7 cells”.
With `CN1CCN(c2ccc(-c3ccncc3-c3cc(F)c(O)c(F)c3)cc2)CC1` [LJH685] the “levels of activated ERK1/2” value (ERK1/2) was “did not reduce the levels of activated ERK1/2”.
